# Legend:
# [1] = target: T1, Androgen Receptor (Bos taurus) (UniProt Q5EM59); test: Relative binding affinity(RBA) for 50% displacement of [3H]mibolerone from Androgen receptor compared to testorone
# T1 sequence (whole entry): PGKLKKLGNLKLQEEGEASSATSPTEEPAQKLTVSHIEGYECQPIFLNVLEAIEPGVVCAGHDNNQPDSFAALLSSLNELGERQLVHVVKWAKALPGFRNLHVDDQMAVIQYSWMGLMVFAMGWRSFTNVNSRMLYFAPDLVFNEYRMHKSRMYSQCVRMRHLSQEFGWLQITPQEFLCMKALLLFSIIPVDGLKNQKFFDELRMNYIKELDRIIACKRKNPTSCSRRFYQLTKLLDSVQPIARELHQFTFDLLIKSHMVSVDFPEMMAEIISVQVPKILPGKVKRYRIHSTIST
# Method in brief: (§1)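 Receptor source was calf uterine cytosol (105000g supernatant, 3 mg/mL protein in assay). Buffers were Tris/EDTA pH 7.4, with NaN₃ for ER, molybdate/glycerol for AR, and sucrose for PR. Tracers were 1 nM [³H]estradiol, [³H]mibolerone or [³H]Org 2058. Incubation was at 0–4 °C for 16 h (ER) or 2 h (AR, PR), with 4–6 competitor concentrations. Nonspecific binding used 2 µM of the unlabeled hormone. Separation was by dextran-coated charcoal. RBA is the ratio of IC50 values for hormone and compound ×100, mean of two triplicate experiments.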
# [2] = target: Estrogen receptor (Bos taurus) (UniProt Q9XSB5+P49884); test: Relative binding affinity(RBA) for 50% displacement of [3H]-estradiol from Estrogen receptor compared to 17-beta-estradiol; format: protein assay; method in brief: as §1
# [3] = test system: MDA-MB-231; test: Effect on [3H]thymidine incorporation into MDA-MB 231 human breast cancer cells at 1x10E-5 M; format: functional
# Method in brief: (§2)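 Cells were seeded at ~2 × 10⁴ per well, treated from the next day in 0.1% DMSO, with DMSO controls. MCF-7 cells were held in charcoal-stripped NCS for 2 weeks, treated for 5 days and re-dosed on day 4. MDA-MB 231 cells were grown in McCoy 5a/10% NCS and treated for 2 days. At the end, 1 µCi [³H]thymidine per well was added for 2 h. Result is % T/C, mean of three experiments × six dishes.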
# [4] = test system: MDA-MB-231; test: Effect on [3H]-thymidine incorporation into MDA-MB 231 human breast cancer cells at 1x10E-6M; format: functional; method in brief: as §2
# [5] = test system: MDA-MB-231; test: Cytostatic effect on hormone-independent MDA-MB 231 human breast cancer cell proliferation at5x10E-6M; format: functional
# Method in brief: (§3)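 Cells were plated at about 2 × 10⁴ per well in six-well dishes. MCF-7 cells were grown in modified improved MEM with 5% NCS, switched to charcoal-treated NCS two weeks before the test, and exposed for 5 days with a re-dose on day 4. MDA-MB 231 cells were grown in McCoy 5a with 10% NCS and exposed for 2 days. Compounds were given 1 day after plating in 0.1% DMSO, with DMSO-matched controls. Read-out was cell number as % T/C, mean of three experiments with six dishes.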
# [6] = test system: MDA-MB-231; test: Effect on [3H]thymidine incorporation into MDA-MB 231 human breast cancer cells at 5x10E-6M; format: functional; method in brief: as §2
# [7] = test system: MCF7; test: Effect on hormone-dependent MCF-7 human breast cancer cell proliferation at 1x10E-5 M; format: functional; method in brief: as §3
# [8] = test system: MCF7; test: Effect on [3H]-thymidine incorporation into MCF-7 human breast cancer cells at 1x10E-5 M; format: functional; method in brief: as §2
# [9] = test system: MCF7; test: Effect on hormone-dependent MCF-7 human breast cancer cell proliferation at 1x10E-6M; format: functional; method in brief: as §3
# [10] = test system: MCF7; test: Effect on [3H]thymidine incorporation into MCF-7 human breast cancer cells at 1x10E-6M; format: functional; method in brief: as §2
# [11] = species: Bos taurus; test: Relative binding affinity(RBA) as ratio of progesterone and compound required to displace [3H]-org 2058 binding to Progesterone receptor by 50%; method in brief: as §1
# [12] = test system: MDA-MB-231; test: Cytostatic effect on hormone-independent MDA-MB 231 human breast cancer cell proliferation at 1x10E-5 M; format: functional; method in brief: as §3
# [13] = test system: MDA-MB-231; test: Cytostatic effect on hormone-independent MDA-MB 231 human breast cancer cell proliferation at 1x10E-6M; format: functional; method in brief: as §3
# [14] = test system: MCF7; test: Effect on hormone-dependent MCF-7 human breast cancer cell proliferation at 5x10E-6M; format: functional; method in brief: as §3
# [15] = test system: MCF7; test: Effect on [3H]thymidine incorporation into MCF-7 human breast cancer cells at 5x10E-6M; format: functional; method in brief: as §2
# [16] = test system: MCF7; test: Effect on [3H]thymidine incorporation into MCF-7 human breast cancer cells at 1x10E-5 M; format: functional; method in brief: as §2
# [17] = target: T2, Estrogen receptor (Mus musculus) (UniProt O08537+P19785); test: (§4) Estrogenic activity in uterotrophic assay in immature mice at 2 ug subcutaneous dose; format: functional
# T2 sequence (O08537 whole entry, looked up): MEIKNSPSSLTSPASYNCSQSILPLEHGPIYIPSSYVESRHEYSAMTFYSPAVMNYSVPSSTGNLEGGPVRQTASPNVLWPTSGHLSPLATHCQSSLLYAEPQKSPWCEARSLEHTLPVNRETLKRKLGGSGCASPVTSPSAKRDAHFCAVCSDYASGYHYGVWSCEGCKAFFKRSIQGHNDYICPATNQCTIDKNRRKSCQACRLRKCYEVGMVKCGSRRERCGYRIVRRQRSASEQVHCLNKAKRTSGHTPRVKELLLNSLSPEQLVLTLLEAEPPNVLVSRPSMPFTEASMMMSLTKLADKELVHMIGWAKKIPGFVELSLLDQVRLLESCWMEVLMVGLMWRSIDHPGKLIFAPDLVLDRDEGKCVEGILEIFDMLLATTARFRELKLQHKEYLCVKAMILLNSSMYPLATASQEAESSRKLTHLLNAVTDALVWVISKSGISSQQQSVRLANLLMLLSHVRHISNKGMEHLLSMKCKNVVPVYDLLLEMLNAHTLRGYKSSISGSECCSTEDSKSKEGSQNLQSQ
# T2 sequence (P19785 whole entry, looked up): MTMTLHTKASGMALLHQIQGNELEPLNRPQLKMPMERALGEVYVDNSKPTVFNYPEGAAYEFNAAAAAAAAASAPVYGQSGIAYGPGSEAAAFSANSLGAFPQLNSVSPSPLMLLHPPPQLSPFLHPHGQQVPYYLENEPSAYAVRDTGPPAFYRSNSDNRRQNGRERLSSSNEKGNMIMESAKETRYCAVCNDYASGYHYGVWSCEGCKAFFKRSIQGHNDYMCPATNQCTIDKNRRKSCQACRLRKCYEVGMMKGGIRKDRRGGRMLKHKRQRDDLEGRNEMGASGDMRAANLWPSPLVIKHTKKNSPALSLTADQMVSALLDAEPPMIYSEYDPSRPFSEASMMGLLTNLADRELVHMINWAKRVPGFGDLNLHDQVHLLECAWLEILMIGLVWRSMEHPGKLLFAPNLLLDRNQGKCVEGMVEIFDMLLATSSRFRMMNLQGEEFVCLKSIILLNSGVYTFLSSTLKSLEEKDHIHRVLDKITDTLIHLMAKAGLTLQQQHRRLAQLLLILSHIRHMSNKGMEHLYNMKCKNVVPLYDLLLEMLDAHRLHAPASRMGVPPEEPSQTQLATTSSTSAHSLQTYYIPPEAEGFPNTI
# Method in brief: (§5)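 Immature female NMRI mice, 20 days old, in groups of 6-10, were dosed sc once daily for three consecutive days. Compounds were given in PEG/0.9% saline 1:1; vehicle controls were included. Animals were killed 24 h after the last dose. Uteri were fixed in Bouin solution and the effect was taken as uterine dry weight (mg)/body weight (g) ×100, given as mean ± SD.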
# [18] = target: T2, Estrogen receptor (Mus musculus); test: (§6) Estrogenic activity in uterotrophic assay in immature mice at 50.0 ug subcutaneous dose; format: functional; method in brief: as §5
# [19] = target: T2, Estrogen receptor (Mus musculus); test: (§7) Estrogenic activity in uterotrophic assay in immature mice at 10.0 ug subcutaneous dose; format: functional; method in brief: as §5
# [20] = target: T2, Estrogen receptor (Mus musculus); test: as §4; format: functional; method in brief: as §5; remark: listed apart in the source
# [21] = target: T2, Estrogen receptor (Mus musculus); test: (§8) Estrogenic activity in uterotrophic assay in immature mice at 250 ug subcutaneous dose; format: functional; method in brief: as §5
# [22] = target: T2, Estrogen receptor (Mus musculus); test: as §6; format: functional; method in brief: as §5; remark: listed apart in the source
# [23] = target: T2, Estrogen receptor (Mus musculus); test: as §8; format: functional; method in brief: as §5; remark: listed apart in the source
# [24] = target: T2, Estrogen receptor (Mus musculus); test: as §7; format: functional; method in brief: as §5; remark: listed apart in the source
# [25] = target: T2, Estrogen receptor (Mus musculus); test: Inhibition of 0.4 ug estrone-stimulated uterine growth in mice at 10.0 ug subcutaneous dose; format: functional
# Method in brief: (§9)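 Immature 20-day-old female NMRI mice received sc injections on three consecutive days. Each injection held 0.4 µg estrone plus the compound in PEG/saline 1:1. […] Significance was tested by Mann-Whitney U test.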
# [26] = target: T2, Estrogen receptor (Mus musculus); test: Inhibition of 0.4 ug estrone-stimulated uterine growth in mice at 2 ug subcutaneous dose; format: functional; method in brief: as §9
# [27] = target: T3, Androgen receptor (Mus musculus) (UniProt P19091); test: Inhibition of testosterone-stimulated seminal vesicle growth in castrated mice supplemented with 0.3 mg of TP at 1000.0 ug; format: functional
# T3 sequence (whole entry): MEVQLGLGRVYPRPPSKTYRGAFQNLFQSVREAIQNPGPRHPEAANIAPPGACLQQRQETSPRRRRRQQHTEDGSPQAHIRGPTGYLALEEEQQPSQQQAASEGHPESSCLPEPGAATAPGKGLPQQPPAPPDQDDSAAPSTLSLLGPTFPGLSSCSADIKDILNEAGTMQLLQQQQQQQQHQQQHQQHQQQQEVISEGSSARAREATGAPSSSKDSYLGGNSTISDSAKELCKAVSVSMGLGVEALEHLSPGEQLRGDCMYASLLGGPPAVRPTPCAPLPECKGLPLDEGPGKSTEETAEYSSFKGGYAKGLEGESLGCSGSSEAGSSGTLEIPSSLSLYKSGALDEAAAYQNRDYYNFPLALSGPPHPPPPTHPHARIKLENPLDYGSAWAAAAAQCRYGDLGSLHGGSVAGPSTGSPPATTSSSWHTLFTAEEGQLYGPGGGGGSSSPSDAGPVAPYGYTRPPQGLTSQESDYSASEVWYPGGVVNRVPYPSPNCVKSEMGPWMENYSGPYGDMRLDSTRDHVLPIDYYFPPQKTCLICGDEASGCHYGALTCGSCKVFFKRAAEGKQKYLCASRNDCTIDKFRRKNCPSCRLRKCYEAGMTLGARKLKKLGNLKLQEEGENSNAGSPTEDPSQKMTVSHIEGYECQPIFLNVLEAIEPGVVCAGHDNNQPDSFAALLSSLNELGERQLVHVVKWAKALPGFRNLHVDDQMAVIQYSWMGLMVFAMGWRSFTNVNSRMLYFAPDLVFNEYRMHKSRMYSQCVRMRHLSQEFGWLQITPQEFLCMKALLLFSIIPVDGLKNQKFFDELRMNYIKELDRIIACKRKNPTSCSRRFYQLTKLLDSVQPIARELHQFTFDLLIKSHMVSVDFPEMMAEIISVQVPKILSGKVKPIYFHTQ
# Method in brief: (§10)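 Adult male mice, 23–25 g, six per group, were used intact or castrated via the scrotal route under ether 5 days before the test. Castrates received 0.3 mg testosterone propionate daily. Compounds were injected daily in olive oil for nine days. Seminal vesicles were taken 24 h later, fixed in Bouin solution, dried overnight at 100 °C and weighed. Result is organ mg/body g ×100; % inhibition = [1 − treated/control] × 100.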
# [28] = target: T2, Estrogen receptor (Mus musculus); test: Inhibition of 0.4 ug estrone-stimulated uterine growth in mice at 250 ug subcutaneous dose; format: functional; method in brief: as §9
# [29] = target: T3, Androgen receptor (Mus musculus); test: Relative effect on seminal vesicle weight in adult and castrated mice at 1000 ug dose; format: functional, tissue-based; method in brief: as §10
# [30] = target: T3, Androgen receptor (Mus musculus); test: Relative effect on seminal vesicle weight in adult and castrated mice supplemented with 0.3 mg TP at 1000 ug dose; format: functional, tissue-based; method in brief: as §10
# [31] = target: T3, Androgen receptor (Mus musculus); test: Relative effect on seminal vesicle weight in adult and castrated mice at 100 ug dose; format: functional, tissue-based; method in brief: as §10
# [32] = target: T2, Estrogen receptor (Mus musculus); test: Inhibition of 0.4 ug estrone-stimulated uterine growth in mice at 50.0 ug subcutaneous dose; format: functional; method in brief: as §9
# [33] = target: T3, Androgen receptor (Mus musculus); test: Inhibition of seminal vesicle weight in intact mice at 100 ug
RBA [1],RBA [2],RBA [11],Effect [17],Effect [18],Effect [19],Effect [20],Compound,T/C [3],T/C [4],T/C [5],T/C [6],T/C [7],T/C [8],T/C [9],T/C [10],T/C [12],T/C [13],T/C [14],T/C [15],T/C [16],other results
0.01,1.5,< 0.01,,,,,CCc1cc2cc(OC(C)=O)ccc2c2cc3ccc(OC(C)=O)cc3n12,3%,80%,8%,7%,5%,3%,75%,70%,,,,,,
,,,,,,,CC/C(=C(\c1ccccc1)c1ccc(OCCN(C)C)cc1)c1ccccc1 [TAMOXIFEN],97%,100%,,,17%,5%,51%,46%,94%,107%,,,,
< 0.01,0.15,< 0.01,,,,,CC(=O)Oc1ccc2c(c1)cc1n2CCc2cc(OC(C)=O)c(OC(C)=O)cc2-1,,,,,,,,,,,,,,
2.5,4,0.05,11.5,18.5,44.5,49.6,CCC1Cc2cc(OC(C)=O)ccc2-c2cc3ccc(OC(C)=O)cc3n21 (stereo not drawn),8%,93%,11%,11%,6%,,67%,42%,11%,98%,39%,24%,2%,Effect [21]: 48.2; Effect [22]: 18.5; Effect [23]: 40.5; Effect [24]: 15.7; inhibition [25]: 17.4%; inhibition [26]: 2.8%; inhibition [27]: 12%; inhibition [28]: 6.8%; Relative seminal vesicle weight [29]: 121; Relative seminal vesicle weight [30]: 200; Relative seminal vesicle weight [31]: 156; inhibition [32]: 31%; inhibition [33]: 21%
< 0.01,2.5,< 0.01,16.8,24.1,44.1,50.9,CCC1Cn2c(cc3cc(OC(C)=O)ccc32)-c2ccc(OC(C)=O)cc21 (stereo not drawn),25%,,88%,90%,31%,,,,45%,,97%,95%,7%,Effect [21]: 42.7; Effect [22]: 42.5; Effect [23]: 46.1; Effect [24]: 21.5; inhibition [25]: 18.7%; inhibition [28]: 22.4%; inhibition [32]: 23.3%
< 0.01,0.01,,,,,,CC(=O)Oc1ccc2c(c1)CCn1c-2cc2cc(OC(C)=O)c(OC(C)=O)cc21,,,,,,,,,,,,,,

# Source: ChEMBL document CHEMBL1124929, “Indolo[2,1-a]isoquinolines. Syntheses, steroid hormone receptor binding affinities, and cytostatic activity” (1990)
